Measurements: ChEMBL document CHEMBL1138555, “N-acylated and N,N'-diacylated imidazolidine-2-thione derivatives and N,N'-diacylated tetrahydropyrimidine-2(1H)-thione analogues: synthesis and antiproliferative activity” (Eur J Med Chem, 2009)
pIC50: −log10 of the molar value.

Legend:
786-0 = experiment: Growth inhibition of human 786-0 cells after 48 hrs by sulforhodamine B assay; type: functional; conditions: 786-0, 48 h
In short: (§1)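 NCI screen panel. Five 10-fold concentrations from 10^-4 to 10^-8 M. Exposure for the last 48 h of a 72 h incubation. Growth estimated by sulforhodamine B protein assay. GI50 is the concentration giving 50% growth inhibition. Where that level was not reached or was exceeded, the value is given as above or below the highest or lowest concentration tested.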

NCI-H522 = experiment: Growth inhibition of human NCI-H522 cells after 48 hrs by sulforhodamine B assay; type: functional; conditions: NCI-H522, 48 h; in short: as §1
SK-OV-3 = experiment: Growth inhibition of human SKOV3 cells after 48 hrs by sulforhodamine B assay; type: functional; conditions: SK-OV-3, 48 h; in short: as §1
OVCAR-3 = experiment: Growth inhibition of human OVCAR-3 cells after 48 hrs by sulforhodamine B assay; type: functional; conditions: OVCAR-3, 48 h; in short: as §1
UACC-62 = experiment: Growth inhibition of human UACC62 cells after 48 hrs by sulforhodamine B assay; type: functional; conditions: UACC-62, 48 h
In short: (§2)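 NCI in vitro panel screen. Compounds tested at five 10-fold dilutions, 10^-4 to 10^-8 M. Cells in 96-well plates were exposed for the last 48 h of a 72 h incubation. Viability/growth was read by sulforhodamine B protein assay. GI50 is the concentration giving 50% growth inhibition. Values beyond the tested range are reported as greater or less than the maximum or minimum concentration.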

SR = experiment: Growth inhibition of human SR cells after 48 hrs by sulforhodamine B assay; type: functional; in short: as §2
SK-MEL-5 = experiment: Growth inhibition of human SK-MEL-5 cells after 48 hrs by sulforhodamine B assay; type: functional; conditions: SK-MEL-5, 48 h; in short: as §1
HCT-15 = experiment: Growth inhibition of human HCT15 cells after 48 hrs by sulforhodamine B assay; type: functional; conditions: HCT-15, 48 h; in short: as §1
NCI-H23 = experiment: Growth inhibition of human NCI-H23 cells after 48 hrs by sulforhodamine B assay; type: functional; conditions: NCI-H23, 48 h; in short: as §1
SF-268 = experiment: Growth inhibition of human SF268 cells after 48 hrs by sulforhodamine B assay; type: functional; conditions: SF-268, 48 h; in short: as §1
HOP-62 = experiment: Growth inhibition of human HOP62 cells after 48 hrs by sulforhodamine B assay; type: functional; conditions: HOP-62, 48 h; in short: as §1
MCF7 = experiment: Growth inhibition of human MCF7 cells after 48 hrs by sulforhodamine B assay; type: functional; conditions: MCF7, 48 h; in short: as §1
SK-MEL-28 = experiment: Growth inhibition of human SK-MEL-28 cells after 48 hrs by sulforhodamine B assay; type: functional; conditions: SK-MEL-28, 48 h; in short: as §1
MOLT-4 = experiment: Growth inhibition of human MOLT4 cells after 48 hrs by sulforhodamine B assay; type: functional; conditions: MOLT-4, 48 h; in short: as §1
K562 = experiment: Growth inhibition of human K562 cells after 48 hrs by sulforhodamine B assay; type: functional; conditions: K562, 48 h; in short: as §1
SW-620 = experiment: Growth inhibition of human SW620 cells after 48 hrs by sulforhodamine B assay; type: functional; conditions: SW-620, 48 h; in short: as §2
SK-MEL-2 = experiment: Growth inhibition of human SK-MEL-2 cells after 48 hrs by sulforhodamine B assay; type: functional; conditions: SK-MEL-2, 48 h; in short: as §1
COLO 205 = experiment: Growth inhibition of human COLO205 cells after 48 hrs by sulforhodamine B assay; type: functional; conditions: COLO 205, 48 h; in short: as §1
RXF 393 = experiment: Growth inhibition of human RXF393 cells after 48 hrs by sulforhodamine B assay; type: functional; conditions: RXF 393, 48 h; in short: as §1
BT-549 = experiment: Growth inhibition of human BT549 cells after 48 hrs by sulforhodamine B assay; type: functional; conditions: BT-549, 48 h; in short: as §1
A549 = experiment: Growth inhibition of human A549 cells after 48 hrs by sulforhodamine B assay; type: functional; conditions: A549, 48 h; in short: as §1
HT-29 = experiment: Growth inhibition of human HT-29 cells after 48 hrs by sulforhodamine B assay; type: functional; conditions: HT-29, 48 h; in short: as §1
LOX IMVI = experiment: Growth inhibition of human LOXIMVI cells after 48 hrs by sulforhodamine B assay; type: functional; in short: as §1
TK-10 = experiment: Growth inhibition of human TK10 cells after 48 hrs by sulforhodamine B assay; type: functional; conditions: TK-10, 48 h; in short: as §2
MDA-MB-435 = experiment: Growth inhibition of human MDA-MB-435 cells after 48 hrs by sulforhodamine B assay; type: functional; conditions: MDA-MB-435, 48 h; in short: as §1
SNB-75 = experiment: Growth inhibition of human SNB75 cells after 48 hrs by sulforhodamine B assay; type: functional; conditions: SNB-75, 48 h; in short: as §2
HCT-116 = experiment: Growth inhibition of human HCT116 cells after 48 hrs by sulforhodamine B assay; type: functional; conditions: HCT-116, 48 h; in short: as §1
UO-31 = experiment: Growth inhibition of human UO31 cells after 48 hrs by sulforhodamine B assay; type: functional; conditions: UO-31, 48 h; in short: as §2
ACHN = experiment: Growth inhibition of human ACHN cells after 48 hrs by sulforhodamine B assay; type: functional; in short: as §1
HOP-92 = experiment: Growth inhibition of human HOP92 cells after 48 hrs by sulforhodamine B assay; type: functional; conditions: HOP-92, 48 h; in short: as §1
SN12C = experiment: Growth inhibition of human SN12C cells after 48 hrs by sulforhodamine B assay; type: functional; in short: as §2
EKVX = experiment: Growth inhibition of human EKVX cells after 48 hrs by sulforhodamine B assay; type: functional; in short: as §1
T47D = experiment: Growth inhibition of human T47D cells after 48 hrs by sulforhodamine B assay; type: functional; in short: as §2
SF-539 = experiment: Growth inhibition of human SF539 cells after 48 hrs by sulforhodamine B assay; type: functional; conditions: SF-539, 48 h; in short: as §1
OVCAR-8 = experiment: Growth inhibition of human OVCAR8 cells after 48 hrs by sulforhodamine B assay; type: functional; conditions: OVCAR-8, 48 h; in short: as §1
HL-60(TB) = experiment: Growth inhibition of human HL-60(TB) cells after 48 hrs by sulforhodamine B assay; type: functional; conditions: HL-60, 48 h
In short: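 NCI 60-cell-line screen protocol: cells exposed to compound at five 10-fold dilutions from 10^-4 to 10^-8 M for the last 48 h of a 72 h incubation. Sulforhodamine B protein assay estimated viability/growth. GI50 (50% growth inhibition) derived; where not reached or exceeded, reported as greater or less than the highest or lowest concentration tested.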

U-251 = experiment: Growth inhibition of human U251 cells after 48 hrs by sulforhodamine B assay; type: functional; conditions: U-251, 48 h; in short: as §2
MT4 = experiment: Antiproliferative activity against human MT4 cells assessed as reduction of growth by MTT assay; type: functional, cell-based
In short: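 MT-4 lymphoblastoid T cells (ATCC) in RPMI 1640 with 10% FCS, penicillin/streptomycin, checked for mycoplasma. 1 × 10⁴ mock-infected cells per well with serial dilutions from a 100 mM DMSO stock. Incubated 4 days at 37 °C, viable cells counted by MTT. IC50 versus untreated controls by linear regression. Mean of three separate experiments.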

NCI-H460 = experiment: Growth inhibition of human NCI-H460 cells after 48 hrs by sulforhodamine B assay; type: functional; conditions: NCI-H460, 48 h; in short: as §1
DU-145 = experiment: Growth inhibition of human DU145 cells after 48 hrs by sulforhodamine B assay; type: functional; conditions: DU-145, 48 h; in short: as §1
[1] = Growth inhibition of human […] cells after 48 hrs by sulforhodamine B assay; type: functional; in short: as §1
SF-295 = experiment: Growth inhibition of human SF295 cells after 48 hrs by sulforhodamine B assay; type: functional; conditions: SF-295, 48 h; in short: as §1
NCI-H322M = experiment: Growth inhibition of human NCI-H322M cells after 48 hrs by sulforhodamine B assay; type: functional; in short: as §1
PC-3 = experiment: Growth inhibition of human PC3 cells after 48 hrs by sulforhodamine B assay; type: functional; conditions: PC-3, 48 h; in short: as §1
KM12 = experiment: Growth inhibition of human KM12 cells after 48 hrs by sulforhodamine B assay; type: functional; conditions: KM12, 48 h; in short: as §1
MDA-MB-231 = experiment: Growth inhibition of human MDA-MB-231 cells after 48 hrs by sulforhodamine B assay; type: functional; conditions: MDA-MB-231, 48 h; in short: as §1
CAKI-1 = experiment: Growth inhibition of human Caki1 cells after 48 hrs by sulforhodamine B assay; type: functional; conditions: CAKI-1, 48 h; in short: as §1
IGROV-1 = experiment: Growth inhibition of human IGROV1 cells after 48 hrs by sulforhodamine B assay; type: functional; conditions: IGROV-1, 48 h; in short: as §1
SNB-19 = experiment: Growth inhibition of human SNB19 cells after 48 hrs by sulforhodamine B assay; type: functional; conditions: SNB-19, 48 h; in short: as §2
OVCAR-4 = experiment: Growth inhibition of human OVCAR4 cells after 48 hrs by sulforhodamine B assay; type: functional; conditions: OVCAR-4, 48 h; in short: as §1
CCRF-CEM = experiment: Growth inhibition of human CCRF-CEM cells after 48 hrs by sulforhodamine B assay; type: functional; in short: as §1
M14 = experiment: Growth inhibition of human M14 cells after 48 hrs by sulforhodamine B assay; type: functional; conditions: M14, 48 h; in short: as §1
Malme-3M = experiment: Growth inhibition of human MALME-3M cells after 48 hrs by sulforhodamine B assay; type: functional; in short: as §1

N#C/C(=C\N1CCN(C(=O)c2ccco2)C1=S)C(=O)c1ccccc1 showed a GI50 (786-0) of 16.1 µM, a GI50 (NCI-H522) of 3.7 µM and a GI50 (SK-OV-3) of 37.4 µM. For the same molecule, the GI50 (OVCAR-3) was 18.2 µM, the GI50 (UACC-62) was 12.9 µM and the GI50 (SR) was 2.8 µM. For the same molecule, the GI50 (SK-MEL-5) was 8.3 µM, the GI50 (HCT-15) was 5.7 µM and the GI50 (NCI-H23) was 15.2 µM. The GI50 (SF-268) was 31.2 µM, the GI50 (HOP-62) was 22 µM and the GI50 (MCF7) was 4.5 µM. It also gave a GI50 (SK-MEL-28) of 28 µM, a GI50 (MOLT-4) of 43.7 µM and a GI50 (K562) of 5.5 µM. It also gave a GI50 (SW-620) of 5.9 µM, a GI50 (SK-MEL-2) of 3.7 µM and a GI50 (COLO 205) of 23.2 µM. It also gave a GI50 (RXF 393) of 4.1 µM, a GI50 (BT-549) of 7.8 µM and a GI50 (A549) of 22 µM. For the same molecule, the GI50 (HT-29) was 30.5 µM, the GI50 (LOX IMVI) was 17.9 µM and the GI50 (TK-10) was 10.5 µM. For the same molecule, the GI50 (MDA-MB-435) was 11 µM, the GI50 (SNB-75) was 68.2 µM and the GI50 (HCT-116) was 9.1 µM. The GI50 (UO-31) was 10.2 µM, the GI50 (ACHN) was 16.6 µM and the GI50 (HOP-92) was 26.9 µM. For the same molecule, the GI50 (SN12C) was 8.6 µM, the GI50 (EKVX) was 17.8 µM and the GI50 (T47D) was 7.2 µM. For the same molecule, the GI50 (SF-539) was 2.2 µM, the GI50 (OVCAR-8) was 25.4 µM and the GI50 (HL-60(TB)) was 31.5 µM. It also gave a GI50 (U-251) of 17 µM, a pIC50 (MT4) of 5.52 and a GI50 (NCI-H460) of 9.5 µM. For the same molecule, the GI50 (DU-145) was 5 µM, the GI50 [1] was 5.6 µM and the GI50 (SF-295) was 43.6 µM. The GI50 (NCI-H322M) was 23.4 µM, the GI50 (PC-3) was 31.7 µM and the GI50 (KM12) was 6.5 µM. It also gave a GI50 (MDA-MB-231) of 13.7 µM, a GI50 (CAKI-1) of 12.5 µM and a GI50 (IGROV-1) of 19.4 µM. For the same molecule, the GI50 (SNB-19) was 39.7 µM, the GI50 (OVCAR-4) was 29.8 µM and the GI50 (CCRF-CEM) was 41.9 µM. For the same molecule, the GI50 (M14) was 14.9 µM and the GI50 (Malme-3M) was 30.7 µM.
